Only some compounds are listed: those with a hit (about 5.4% of all), similar ones and a draw of the others.
T cruzi repl: blocks replication of Trypanosoma cruzi. 1.4% of 300,000 active. inhibition, % (test concentration not listed). AID 1885. T. cruzi beta-gal in NIH3T3, luminescence, 90 h;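 active means mean inhibition across valid replicates above about 55%, limit read from the data; inconclusive means mean below that limit but half or more replicates reach it; inactive means mean below it, under half of replicates reach it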;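 further: signal also drops with host cell toxicity which is not excluded here; 0% = plate median of DMSO wells and 100% = zero luminescence signal; higher percent means less beta-gal luminescence so fewer parasites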
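System: mouse NIH/3T3 fibroblasts infected with β-gal-expressing T. cruzi Tulahuen C4 / Input: NIH/3T3 cells, 5,000 per well / Buffer or medium: Low-serum DMEM with 2% FBS / Probe or stimulus: 5000 reporter trypomastigotes per well / Schedule: ≥90 h infection period, 3 h prior cell attachment / Measured by: GalScreen luminescence, 60 min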
aSyn 5UTR inh: 5' untranslated region of α-synuclein, MLPCN primary screen. inhibition, % (tested at 7.5 µM). 0.82% of 300,000 active. alpha-synuclein 5'UTR reporter, inhibitor activity; in the data active means inhibition above about 60%; inconclusive means no clear call, values can overlap the other calls;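 further: H4 neuroglioblastoma cells stably carrying SNCA 5'UTR luciferase fusion; 0% = DMSO wells and 100% = positive control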
Mdm2-MdmX inh: disrupts the human Mdm2-MdmX interaction; O15151+Q00987; SaOS-2 split-luciferase Mdm2/MdmX complementation, luminescence; inhibition, % at 8 µM; 3% of 330,000 active; AID 485346;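 active means inhibition of at least 50% at 8 µM in the primary screen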
Target sequence (O15151 whole entry, looked up): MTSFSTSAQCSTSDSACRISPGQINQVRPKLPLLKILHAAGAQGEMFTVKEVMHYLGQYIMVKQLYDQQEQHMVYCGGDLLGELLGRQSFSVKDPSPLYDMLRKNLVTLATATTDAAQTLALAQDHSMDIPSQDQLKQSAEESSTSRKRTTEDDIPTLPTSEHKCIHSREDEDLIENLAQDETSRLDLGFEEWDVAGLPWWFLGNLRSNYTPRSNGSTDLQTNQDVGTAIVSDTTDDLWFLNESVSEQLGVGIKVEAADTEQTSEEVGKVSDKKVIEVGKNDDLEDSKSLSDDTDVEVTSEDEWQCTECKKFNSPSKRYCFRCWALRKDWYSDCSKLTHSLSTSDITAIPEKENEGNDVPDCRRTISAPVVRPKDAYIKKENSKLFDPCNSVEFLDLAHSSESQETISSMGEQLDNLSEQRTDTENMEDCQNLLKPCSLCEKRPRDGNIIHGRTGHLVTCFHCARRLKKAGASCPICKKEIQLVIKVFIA
Target sequence (Q00987 whole entry, looked up): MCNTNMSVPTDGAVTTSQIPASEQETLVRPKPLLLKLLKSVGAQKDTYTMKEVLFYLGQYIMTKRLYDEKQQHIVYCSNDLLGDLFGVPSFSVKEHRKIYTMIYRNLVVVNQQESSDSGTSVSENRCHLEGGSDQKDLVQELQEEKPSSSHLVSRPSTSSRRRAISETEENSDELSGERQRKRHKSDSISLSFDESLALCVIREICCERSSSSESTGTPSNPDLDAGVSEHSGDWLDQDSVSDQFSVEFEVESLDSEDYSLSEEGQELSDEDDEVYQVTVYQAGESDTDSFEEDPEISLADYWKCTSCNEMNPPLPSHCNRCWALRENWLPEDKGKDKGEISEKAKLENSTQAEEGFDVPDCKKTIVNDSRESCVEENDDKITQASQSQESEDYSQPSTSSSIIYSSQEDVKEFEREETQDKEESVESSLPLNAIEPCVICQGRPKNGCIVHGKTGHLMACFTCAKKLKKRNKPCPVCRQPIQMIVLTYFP
CSC inhib: cancer stem cell inhibition; inhibition, % at 7.5 µM; cancer stem cell-like cells viability, luminescence; 1.1% of 300,000 active; AID 2717; in the data active means inhibition above about 75%; inconclusive means no clear call, values can overlap the other calls; tested in HMLE shEcad cells
SKKanGAS inh: inhibitors of SKKanGAS S. pyogenes growth in kanamycin (SK-promoter or general growth effect); BacTiter-Glo, 6 h; inhibition, % at 7.5 µM; 1.3% of 300,000 active; AID 1662;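 active means mean replicate score, as percent of positive control median, at least 50; inconclusive means mean below 50 but one replicate at or above 50; inactive means mean and every replicate below 50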;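 further: strain carries kanamycin resistance gene driven by streptokinase promoter and grows in 40 µg/ml kanamycin; loss of luminescence reflects streptokinase promoter inhibition or plain growth inhibition; 0% = median of DMSO wells and 100% = positive control at its reference dose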
* hit, by the source's call; ? = inconclusive; · = no result given.

SMILES | T cruzi repl | aSyn 5UTR inh | Mdm2-MdmX inh | CSC inhib | SKKanGAS inh
CCOC(=O)C1=C(C)N=c2s/c(=C/c3ccccc3)c(=O)n2C1c1ccc(OC)c(OC)c1 (centres undefined) | 37 | -27 | 47 | 16 | 6
O=C(Nc1ccc(Cl)c(Cl)c1)C1CC(=O)N(c2ccc(Br)cc2)C1 (centres undefined) | 15 | -6 | 40 | 55 | 54*
Cn1cc(CN2CCCC(CO)(Cc3ccccc3)C2)c2ccccc21 (centres undefined) | 67* | 29 | 12 | 19 | -4
Cn1c(C(=O)N2CCN(c3ccc([N+](=O)[O-])cc3)CC2)cc2c(=O)[nH]c3ccccc3c21 | 21 | 11 | · | · | 75*
COc1cc(C2CC(=O)C3=C(C2)Nc2ncnn2C3c2cccs2)cc(OC)c1OC (centres undefined) | 11 | -2 | 5 | 0 | 3
O=C(/C=C/c1ccccc1F)c1cccc([N+](=O)[O-])c1 | 0 | -16 | 25 | 5 | 9
CC(=O)C(C)n1c(CN(C)Cc2ccccc2)nc2c1c(=O)n(C)c(=O)n2C (centres undefined) | 29 | 7 | -9 | -16 | -5
Cc1ccc(S(=O)(=O)Nc2cccnc2Oc2ccc(Cl)cc2)cc1 | -1 | -6 | -27 | 3 | 18
Cc1cc2cc(CN3C(=O)c4ccccc4C3=O)ccc2n1C | 83* | -3 | 5 | 19 | 3
O=C(CSc1n[nH]c(-c2ccc(Br)cc2)n1)N1CCOCC1 | · | · | -19 | 11 | ·
Cc1nc(-c2ccc(S(=O)(=O)Nc3ccc(Br)cc3Cl)s2)cs1 | -12 | -1 | -7 | · | 74*
Cc1ccc2c(c1)c(C)c(C)n2CC(O)Cn1nc(C)c(Br)c1C (centres undefined) | 22 | 22 | 42 | 1 | 59*
CCN(CC)CCNC(=O)C(=O)NCC1OCCN1C(=O)c1ccc2c(c1)OCO2 (centres undefined) | -25 | 12 | -2 | -3 | -1
CCCOC(=O)c1ccc(Oc2cn[nH]c2-c2ccc(O)cc2O)cc1 | -11 | -6 | 11 | 17 | 76*
CCc1nnc(NC(=O)[C@@H](NC(=O)c2cc(OC)cc(OC)c2)C(C)C)s1 | 1 | -3 | -1 | -14 | -8
COc1cc(C)c(C(C)C)cc1S(=O)(=O)n1cnc(C)c1 | 30 | 64* | 26 | 55 | -2
CC(C)OC(=O)c1c(NC(=O)Cn2cnc([N+](=O)[O-])n2)sc2c1CCCC2 | 105* | 11 | 23 | 5 | 10
CC(C)n1c(CN(C)Cc2ccccc2)nc2c1c(=O)n(C)c(=O)n2C | -20 | 64* | 19 | 10 | 8
COc1ccc(CCNC(=O)Cc2ccsc2)cc1 | -32 | -17 | 18 | -9 | 6
Cc1nn(CC(=O)NC2CCC(C)CC2)c(C)c1[N+](=O)[O-] (centres undefined) | · | · | 17 | · | ·
Oc1ccc(Br)cc1/C=N/Nc1ncc(-c2ccccc2)cn1 | 14 | 42 | 42 | 34 | 83*
Cc1cccc(-c2cc3nc4c(c(N5CCC6(CC5)OCCO6)n3n2)CCCC4)c1 | · | · | 19 | 48 | ·
COc1ccc(/C=C(\C)C(=O)c2c(C)cc(C)[nH]c2=O)cc1 | -20 | -15 | 10 | 19 | 0
CC1S/C(=N/N=C/c2cccc([N+](=O)[O-])c2)NC1=O (centres undefined) | -9 | -15 | -16 | 88* | -5
O=C(O)c1ccccc1N/N=C\c1ccnc2ccccc12 | -7 | 76* | -31 | 35 | 15
SMILES | T cruzi repl | aSyn 5UTR inh | Mdm2-MdmX inh | CSC inhib | SKKanGAS inh
CC1CC2=C(NC(=S)NC2c2cccc(F)c2)/C(=C/c2cccc(F)c2)C1 (centres undefined) | 59* | 2 | · | · | 28
CCc1ccc2oc(C(=O)NCC(c3ccc(OC)cc3)N3CCCCC3)c(C)c2c1 (centres undefined) | 28 | 4 | 38 | 85* | -5
O=C(Nc1cc2c3c(c1)C1CCCC1CN3CC1CCCC21)c1ccccc1 (centres undefined) | 60* | -25 | 13 | -14 | 9
CC1CCCC/C1=N\NS(=O)(=O)c1ccc(Br)cc1 (centres undefined) | 0 | -4 | 0 | -7 | -1
Cc1[nH]c2ccccc2c1CN1CCC(Cc2ccccc2)CC1 | 94* | -21 | 46 | 63 | 0
CCOC(=O)C1=C(C)NC(C)=C(C(=O)OCC)C1c1ccc([N+](=O)[O-])s1 | 16 | 20 | 19 | -12 | 51*
CC(CCc1ccccc1)N1CCN(Cc2ccccc2)CC1 (centres undefined) | 58* | 1 | 3 | -5 | -3
CCOC(=O)N=Nc1c(O)n(CC(=O)OC)c2ccccc12 | -9 | 3 | 1 | 0 | -2
O=C(NCc1ccc(F)cc1)c1ccccc1OCc1ccccc1 | 15 | 32 | -19 | -5 | 1
c1ccc(Sc2ccccc2CN2CCCC2)cc1 | 25 | 85* | 16 | -22 | -6
Cc1ccc(-n2c(SCC(N)=O)nc3c(oc4ccccc43)c2=O)cc1 | 8 | 14 | 11 | 9 | 2
O=S(=O)(c1ccc(N2CCN(Cc3ccccc3)CC2)nc1)N1CCCC1 | · | · | -13 | · | ·
CCN(CC)c1ccc(C(=O)OCc2cc(=O)oc3cc(O)ccc23)cc1 | 11 | 117* | 36 | 84* | 51*
COc1ccc(C(=O)N/N=C/c2c[nH]c3ccccc23)cc1 | 2 | -70 | -4 | 9 | -2
Nc1nonc1C(=O)NCCNCc1cc(Br)ccc1OCc1ccccc1F | 29 | -18 | 21 | 4 | 1
COC(=O)C1CCN(C(=O)COC(=O)c2cccc(NS(=O)(=O)c3ccccc3)c2)CC1 | 5 | 11 | 4 | -19 | -1
COc1ccc(Cl)cc1C(=O)NNC(=S)NC(=O)c1cc(-c2ccccc2)nc2ccccc12 | 0 | -11 | 27 | -6 | 80*
O=C(NNC(=S)NC(=O)c1ccco1)c1ccc(NC(=O)c2ccccc2)cc1 | -28 | -15 | 38 | -1 | 61*
O=C(NC1CC1)c1cccc2c1C(=O)c1ccc(N3CCC(Cc4ccccc4)CC3)cc1S2(=O)=O | · | · | 17 | 27 | ·
CN1CCc2nc(SCc3ccc(C(C)(C)C)cc3)c(C#N)cc2C1 | 57* | -4 | 24 | 45 | 1
COC(=O)C[C@](O)(CCCC(C)(C)O)C(=O)O[C@@H]1C(OC)=C[C@]23CCCN2CCc2cc4c(cc2[C@H]13)OCO4 | 41 | 127* | · | 98* | -2
CCCCC1(CO)C(=O)N(c2ccccc2)N(c2ccccc2)C1=O | 1 | 4 | 7 | -15 | -15
Cc1ccc(NC(=S)NNc2ncc(C(F)(F)F)cc2Cl)c(C)c1 | -19 | -7 | 7 | 13 | -1
Oc1c(C=Nc2cccc3cccnc23)sc2ccccc12 | 55* | -48 | 24 | 33 | 94*
CN1CCc2c(sc(NC(=O)c3ccc(S(=O)(=O)N4CCCCCC4)cc3)c2C(N)=O)C1 | 50 | 5 | 26 | 9 | 7
O=C(Cc1cccc2ccccc12)NC(=S)Nc1cccc(C(=O)O)c1 | -19 | 3 | -11 | -8 | 3
